Screens from PubChem.
RGS4 block – inhibitors of human RGS4. P49798. HEK293 M3R/RGS4 inducible, Fluo-4 calcium flux; stronger effect = higher value; triggered by carbachol at its EC20. B-score at 10 µM. hit rate 0.45% among 310,000. AID 463165;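 active = B-score, a plate-corrected calcium signal, over three deviations above library mean, with baseline fluorescence within five deviations of library mean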;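 also: RGS4 expression induced by doxycycline in cells with stable M3 receptor; B-score is computed from the integrated fluorescence ratio over baseline after carbachol; higher B-score means a larger calcium signal and so more RGS4 inhibition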
Target sequence (P49798 whole entry, looked up): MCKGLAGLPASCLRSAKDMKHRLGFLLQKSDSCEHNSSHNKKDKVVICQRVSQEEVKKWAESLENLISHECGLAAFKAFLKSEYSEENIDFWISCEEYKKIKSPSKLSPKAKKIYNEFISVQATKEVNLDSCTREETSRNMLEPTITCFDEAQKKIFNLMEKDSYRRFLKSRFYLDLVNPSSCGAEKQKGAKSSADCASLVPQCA
RGS4 pot – RGS4 potentiation or activation | HEK293 M3R/inducible RGS4, carbachol calcium flux Fluo4; stronger effect = lower value | B-score at 10 µM | hit rate 0.92% among 310,000 | AID 463111;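 active = B-score of the integrated calcium signal more than 4 SD below the library mean, with starting fluorescence not abnormally high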;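 also: negative B-score means reduced calcium response which marks RGS4 activation or potentiation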
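Material: Inducible-RGS4 HEK293 cells carrying M3 receptor; also added: carbachol at ECmax as muscarinic agonist stimulus; incubation: compound preincubation 20 min at room temperature before agonist; signal: Fluo4-AM (2 µM) calcium-flux fluorescence, kinetic read; measure: integrated calcium ratio converted to B score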
MrgX1 agonist – agonists of human MrgX1 receptor; Q96LB2; MrgX1-HEK293 cells, Fluo-4 calcium fluorescence, agonist mode; stronger effect = higher value; B-score at 10 µM; hit rate 0.44% among 310,000; AID 588627;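 active = calcium response B-score plate-corrected fluorescence ratio at least 3 library SD, with starting fluorescence B-score inside 5 SD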
Target sequence (Q96LB2 whole entry, looked up): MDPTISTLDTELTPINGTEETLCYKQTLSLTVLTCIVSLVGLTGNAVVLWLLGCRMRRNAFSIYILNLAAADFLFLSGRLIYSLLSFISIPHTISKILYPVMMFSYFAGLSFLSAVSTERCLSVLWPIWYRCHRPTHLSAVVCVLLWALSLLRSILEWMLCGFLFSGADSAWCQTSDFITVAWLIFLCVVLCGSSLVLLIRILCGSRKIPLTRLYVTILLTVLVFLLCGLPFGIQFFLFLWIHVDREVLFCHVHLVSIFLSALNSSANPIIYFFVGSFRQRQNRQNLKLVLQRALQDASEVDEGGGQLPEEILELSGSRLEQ
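System – MrgX1-expressing HEK293 cells · Incubation – cells plated overnight, dye loaded 0.5 h 37 °C, 0.5 h room temperature · Technique – kinetic Fluo-4 NW fluorescence of intracellular calcium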
MrgX1 PAM – human MrgX1 positive allosteric modulation, primary screen | Q96LB2 | MrgX1-HEK293, Fluo-4 calcium flux, FDSS; stronger effect = higher value | B-score at 10 µM | hit rate 0.63% among 310,000;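 active = plate-corrected calcium response at least 3 library SD above typical, normal starting fluorescence, not activating the receptor alone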;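 also: compound read alongside a low EC10 to EC30 dose of BAM8-22 agonist; peak minus trough fluorescence over baseline measured at the second addition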
MrgX1 antag – human MrgX1 receptor antagonism, primary screen. Q96LB2. MRGX1-HEK293 calcium flux, Fluo-4, BAM8-22 antagonism; stronger effect = lower value. B-score at 10 µM. hit rate 1.3% among 310,000. AID 588676;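 active = calcium-response B-score plate-corrected more than 3 library SD below zero, starting fluorescence within 5 deviations, no agonist response on first addition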;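 also: peak minus trough fluorescence over baseline after final BAM8-22 challenge near maximal dose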
MrgX1 ag confirm – reconfirmed activator of human MrgX1 receptor signaling | shares compounds with MrgX1 agonist | MrgX1-HEK293, Fluo-4 calcium fluorescence, FDSS | activation, % at 10 µM | hit rate 78% among 600 | AID 602412;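 active = calcium signal rise, corrected for plate position, at least 3 library SD high, with starting brightness within 5 such deviations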; also: reference of the scale not given here
HEK293 Ca flux – counter-screen for MrgX1 antagonists: effect in parental HEK293 cells; AID 624111; hit rate 2% among 4,000; Fluo-4 calcium fluorescence, FDSS; shares compounds with MrgX1 antag; fluorescence ratio F(max-min)/F0 at 10 µM;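 active = duplicate-averaged calcium fluorescence ratio at least three times the standard deviation of buffer wells, a nonspecific response in parental cells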
HEK293 Ca counter – MrgX1 allosteric activator counter-screen hit in parental HEK293 cells | parental HEK293 calcium flux, Fluo-4 fluorescence ratio; stronger effect = higher value | fluorescence ratio F(max-min)/F0 at 10 µM | shares compounds with MrgX1 antag | hit rate 0.4% among 4,000;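 active = calcium fluorescence ratio, averaged over duplicates, at least 3 SD of the buffer-well ratio, meaning a nonspecific response in receptor-free cells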;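 also: untransfected parental HEK293 lacking MrgX1 used as counterscreen for MrgX1 allosteric activators; fluorescence change taken during the second addition on a kinetic imager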
HEK293 Ca cntr2 – counter-screen for MrgX1 activators: effect in parental HEK293 cells | shares compounds with MrgX1 antag | Fluo-4 calcium fluorescence (FDSS); stronger effect = higher value | fluorescence ratio F(max-min)/F0 at 10 µM | hit rate 8.7% among 4,000 | AID 624115;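 active = calcium fluorescence ratio at least three times the spread of buffer wells, meaning a non-specific response in parental cells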
A number is an active result; – = inactive; · = no result shown. Hits are enriched below; roughly 3.5% of the tested compounds scored in any of these assays.

SMILES	RGS4 block	RGS4 pot	MrgX1 agonist	MrgX1 PAM	MrgX1 antag	MrgX1 ag confirm	HEK293 Ca flux	HEK293 Ca counter	HEK293 Ca cntr2
CNc1nc(NCc2ccccc2)c2ccccc2n1	–	–	76	–	–	253%	–	–	–
O=C(CCl)N(c1ccccc1)c1ccccc1	–	–	·	·	·	·	·	·	·
CCCOc1ccc(/C=C/c2[nH]c(=O)[nH]c(=O)c2[N+](=O)[O-])cc1OCC	–	–	–	–	–	·	·	·	·
C=CCNc1ncnc2c1[nH]c1ccc(Cl)cc12	–	–	65	–	–	353%	–	–	59
CC1CCN(S(=O)(=O)c2cc3c4c(c2)CCN4C(=O)CC3)CC1	–	–	–	–	–	·	·	·	·
CCOc1ccc(CSC(=N)N)cc1Cl	–	–	33	–	–	179%	–	–	–
CN1CCc2c(sc3c2C(=O)NC(c2ccc(-c4ccc(Cl)cc4)o2)N3)C1 (stereo not given)	–	–	31	–	–	–	–	–	–
Cc1cc(C)cc(N/C(N)=N/c2nc(C)cc(C)n2)c1	–	–	33	–	–	132%	–	–	–
CC(=O)N1CCN(C2c3cccc4cccc(c34)C2NS(=O)(=O)c2ccccc2)CC1 (stereo not given)	–	–	–	–	–	·	·	·	·
CC1(c2ccccc2)CC(C)(C)N2C(=O)C(=O)c3cccc1c32 (stereo not given)	–	–	29	–	–	–	–	–	–
CC(Oc1ccccc1)C(=O)Nc1nnc(S(=O)(=O)N(C)c2ccccc2)s1 (stereo not given)	–	–	29	–	–	95%	–	–	46
Cc1ccc(C(=O)NNC(=S)NC(=O)COc2ccccc2)cc1	–	–	109	–	–	618%	–	–	116
O=C(CC1(O)C(=O)Nc2ccccc21)c1cccc(Br)c1 (stereo not given)	–	–	–	–	–	·	·	·	·
Cc1cc(C)nc(/N=C(\N)Nc2ccc(C(C)C)cc2)n1	–	–	32	–	–	119%	–	–	–
CC(=O)NNC(=O)c1[nH]c2ccc(Cl)cc2c1-c1ccccc1	–	–	–	–	–	·	·	·	·
COc1ccnc(CSC(N)=Nc2ccccc2C(F)(F)F)c1	–	–	33	–	–	102%	–	–	–
CC1CCc2sc(NC(=O)C3CC(Cl)=CCC3C(=O)O)c(C#N)c2C1 (stereo not given)	–	–	28	–	–	–	–	–	–
Cc1cc(CSC(=N)N)c(CSC(=N)N)cc1C	–	–	91	–	–	246%	–	–	–
CCn1c(C)cc(O)c(C(=O)Nc2cccc(Cl)c2)c1=O	–	–	–	–	–	·	·	·	·
CC(C)(C)c1cc(C(c2cccnc2)N2CCN(CCO)CC2)cc(C(C)(C)C)c1O (stereo not given)	–	–	32	–	–	263%	–	–	53
O=C(NC(=S)Nc1ccccc1N1CCCC1)c1cccs1	–	–	–	–	–	·	·	·	·
Cc1ccc(C(C(=O)NC2CCCCC2)N2CCCC2)cc1 (stereo not given)	–	–	–	–	–	·	·	·	·
Cc1sc2ncnc(N(C)C3CCCCC3)c2c1C	–	–	38	–	–	–	–	–	–
Cc1ccccc1C(=O)NNC(=S)NC(=O)COc1ccccc1	–	–	120	–	–	640%	–	–	125
O=C(NCC1CCCN1S(=O)(=O)c1cccs1)C(=O)Nc1ccccc1 (stereo not given)	–	–	–	–	–	·	·	·	·
SMILES	RGS4 block	RGS4 pot	MrgX1 agonist	MrgX1 PAM	MrgX1 antag	MrgX1 ag confirm	HEK293 Ca flux	HEK293 Ca counter	HEK293 Ca cntr2
CC(=O)c1ccc(C(=O)N2CCc3c([nH]c4ccccc34)C2c2cccc(C)n2)s1 (stereo not given)	–	–	–	–	–	·	·	·	·
O=S(=O)(Nc1c(O)ccc2ccccc12)c1ccccc1	–	–	29	–	–	–	–	–	–
CCc1ccc(NC(=O)C(C)n2nc(C)c([N+](=O)[O-])c2C)cc1 (stereo not given)	–	–	–	–	–	·	·	·	·
Cc1ccn(CCC(=O)N2CCc3ccccc32)n1	–	–	–	–	–	·	·	·	·
Nc1nc(-c2ccc3c(c2)CCO3)cs1	–	–	38	–	–	175%	–	–	–
CCOC(=O)c1ccc2c(c1)N(CC#N)C(=O)C(C)(C)O2	–	–	50	–	–	109%	–	–	46
Cc1ccc(O)c(NC(=O)c2noc3c2CCc2ccccc2-3)c1	–	–	–	–	–	·	·	·	·
CCCc1[nH]n(-c2nc3ccccc3s2)c(=O)c1C=NCC(C)C	–	–	29	–	–	227%	–	–	59
Cc1nn(Cc2ccccc2)c2c1C(c1cccc(Cl)c1)C(C#N)=C(N)O2 (stereo not given)	–	–	35	–	–	174%	–	–	47
O=C(COc1ccccc1)Nc1cc(NC(=O)COc2ccccc2)cc(C(=O)O)c1	–	–	–	–	–	·	·	·	·
Cc1noc(NS(=O)(=O)c2ccc(N/C=C/C(=O)c3ccc4c(c3)OCO4)cc2)c1C	–	–	–	–	–	·	·	·	·
O=S(=O)(c1cccs1)N1CN(C2CCCCC2)c2nc3ccccc3nc21	–	–	–	–	–	·	·	·	·
Cc1cccc(N/C(N)=N/c2nc(C)cc(C)n2)c1	–	–	69	–	–	358%	–	–	76
CN1c2ccccc2C(O)=C(C(=O)Nc2ccccc2)S1(=O)=O	–	–	41	–	–	–	–	–	–
Cc1csc(NC(=O)c2cc(=O)[nH]c3ccc(S(=O)(=O)N4CCOCC4)cc23)n1	–	–	55	–	–	266%	–	–	–
CN1CCN(C(=O)CSc2nc(-c3ccncc3)ccc2C#N)CC1	–	–	35	–	–	158%	–	–	–
CCCC1CC(C(=O)Nc2ccccc2)C(=O)O1 (stereo not given)	–	–	–	–	–	·	·	·	·
COc1ccc(Br)cc1CSC(=N)N	–	–	34	–	–	148%	–	–	–
COc1ccc(-c2cn[nH]c2-c2ccc(OCc3ccc([N+](=O)[O-])cc3)cc2O)cc1OC	–	–	–	–	–	·	·	·	·
CCOC(=O)c1cc(C)sc1NC(=O)CSC1=NCCS1	–	–	–	–	–	·	·	·	·
Nc1c(C(=O)Nc2nc3ccccc3s2)sc2nc(-c3cccs3)ccc12	–	–	29	–	–	157%	–	–	–
Fc1cccc(NCCc2c[nH]c3ccccc23)n1	–	–	28	–	–	116%	–	–	–
O=c1[nH]ccc2c(O)cccc12	–	–	–	–	–	·	·	·	·
